From publication PMC8518816 (Chemmedchem, 2021)

Assays:
[1] = biological target: T1, PTP1B (Homo sapiens, UniProt P18031); assay: PTP1B enzyme inhibition; type: biochemical; conditions: for inhibition at 1 µM: read-out: % Inhib. PTP1B @ 1 μM
T1 sequence (P18031 1-322 limits assumed): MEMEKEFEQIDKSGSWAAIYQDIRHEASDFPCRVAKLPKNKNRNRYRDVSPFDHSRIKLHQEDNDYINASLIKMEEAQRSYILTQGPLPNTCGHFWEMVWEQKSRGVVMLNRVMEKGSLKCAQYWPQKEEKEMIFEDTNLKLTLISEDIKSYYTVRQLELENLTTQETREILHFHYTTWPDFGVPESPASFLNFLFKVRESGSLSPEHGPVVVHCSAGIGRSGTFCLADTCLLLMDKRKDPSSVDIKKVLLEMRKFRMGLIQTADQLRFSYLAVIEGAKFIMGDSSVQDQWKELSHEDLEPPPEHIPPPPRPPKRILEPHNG
How it was run: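 Recombinant 322-amino-acid PTP1B preincubated with test compound; pNPP substrate then added and hydrolysis followed as absorbance increase at 405 nm. IC50 fitted from increasing compound concentrations, each point in duplicate. Percent inhibition also taken at 1 μM.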

[2] = biological target: T2, TCPTP (Homo sapiens, UniProt P17706); assay: TCPTP enzyme inhibition; type: biochemical; conditions: read-out: % Inhib. TCPTP @ 1 μM
T2 sequence (P17706 1-341 limits assumed): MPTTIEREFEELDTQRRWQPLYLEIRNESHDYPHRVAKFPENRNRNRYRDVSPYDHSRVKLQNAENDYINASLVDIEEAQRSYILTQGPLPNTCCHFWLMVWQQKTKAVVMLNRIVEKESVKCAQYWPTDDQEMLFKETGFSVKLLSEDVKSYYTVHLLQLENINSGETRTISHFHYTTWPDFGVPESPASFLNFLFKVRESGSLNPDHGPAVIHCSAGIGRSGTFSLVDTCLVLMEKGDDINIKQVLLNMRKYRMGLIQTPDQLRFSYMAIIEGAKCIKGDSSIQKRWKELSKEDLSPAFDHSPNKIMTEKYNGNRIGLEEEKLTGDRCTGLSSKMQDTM
How it was run: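 Selectivity counter-screen using recombinant 341-amino-acid TCPTP mixed with test compound at 1 μM. Substrate pNPP added, and hydrolysis read as absorbance increase at 405 nm. Each point run in duplicate; output is percent inhibition.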

[3] = test system: C2 C12 myotubes; assay: Glucose uptake; type: cell-based, Mouse; conditions: 2 μM, 90 min, 2-NBDG 0.1 mM
How it was run: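 Mouse C2C12 myoblasts grown in DMEM with 10 % heat-inactivated FBS and penicillin/streptomycin (37 °C, 5 % CO2), then differentiated in DMEM with 2 % horse serum, changed every 48 h. Test compound at 2 μM for 90 min (insulin 10 nM, 30 min as positive control), then 0.1 mM 2-NBDG for 30 min. Washed three times with cold PBS. Intracellular fluorescence minus no-2-NBDG autofluorescence, corrected for BCA protein, relative to vehicle; 5 independent experiments, mean ± S.E.M.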

[4] = IC50±SD, soluble 322 amino acids PTP1B, pNPP substrate
[5] = pIC50, soluble 322 amino acids PTP1B

Structure (SMILES)	SI (selectivity index, percentage inhibition ratio PTP1B/TCPTP at 1 μM) [1]	inhibition at 1 µM [1]	inhibition at 1 µM [2]	IC50 [1, 4]	IC50 [1, 5]	increase of glucose uptake with respect to control cells [3]
Cc1nc2ccccc2n2cccc12 [Compound 1, 4‐methylpyrrolo[1,2‐a]quinoxaline]	0.94	51%	54%	–	–	–
Cc1nc2ccccc2n2ccnc12 [Compound 2, 4‐Methylimidazo[1,2‐a]quinoxaline]	1.97	87%	44%	460 ± 40 nM	468 nM	15%
Cc1nc2ccccc2n2cnnc12 [Compound 3, 4‐Methyl[1,2,4]triazolo[4,3‐a]quinoxaline]	1.27	70%	55%	790 ± 10 nM	794 nM	~30%
Cc1nc2ccccc2n2nnnc12 [Compound 4, 4‐Methyltetrazolo[1,5‐a]quinoxaline]	–	46%	50%	1480 ± 70 nM	1510 nM	–

More lines, main results first:

SI (selectivity index, percentage inhibition ratio PTP1B/TCPTP at 1 μM) [1]	inhibition at 1 µM [1]	inhibition at 1 µM [2]	IC50 [1, 4]	IC50 [1, 5]	Structure (SMILES)	increase of glucose uptake with respect to control cells [3]
1.17	80%	68%	620 ± 200 nM	631 nM	c1ccc2c(c1)ncc1nnnn12 [Compound 9, Tetrazolo[1,5‐a]quinoxaline]	–
–	37%	35%	2170 ± 80 nM	2190 nM	CC1Nc2ccccc2-n2nnnc21 (stereo not shown) [Compound 10, 4‐Methyl‐4,5‐dihydrotetrazolo[1,5‐a]quinoxaline]	–
